Test results from ChEMBL document CHEMBL1130403, “Synthesis and biological activity of novel nonnucleoside inhibitors of HIV-1 reverse transcriptase. 2-Aryl-substituted benzimidazoles” (J Med Chem, 1997).

Key:
[1] = molecular target: Human immunodeficiency virus type 1 reverse transcriptase (Human immunodeficiency virus 1) (UniProt Q72547); assay: Inhibition of HIV-1 (wild type) reverse transcriptase at 10 uMol.; conditions: 10 uM
Method in brief: (§1)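 Purified heterodimer RT (0.015 mg/mL) incubated with or without inhibitor (10 μM) in 25 mM Tris pH 8.0, 75 mM KCl, 8 mM MgCl₂, 2 mM DTT, 0.1 mg/mL BSA, CHAPS, 0.1 units poly(rC)-oligo(dG), 0.01 mM dGTP plus [α-³⁵S]-dGTP; 30 min, 37 °C. Nucleotide incorporation expressed relative to no-inhibitor control.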

CEM-SS = assay: In vitro 50% cellular protection of CEM-SS cells from HIV-1 induced cytopathicity.; assay type: functional, cell-based; conditions: Homo sapiens
[2] = molecular target: Human immunodeficiency virus type 1 reverse transcriptase (Human immunodeficiency virus 1, UniProt Q72547); assay: The quantity of compound required to reduce WT Reverse transcriptase activity by 50%
Method in brief: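 RNA-dependent DNA polymerase activity of purified heterodimer RT (0.015 mg/mL) at various inhibitor concentrations; 25 mM Tris pH 8.0, 75 mM KCl, 8 mM MgCl₂, 2 mM DTT, 0.1 mg/mL BSA, CHAPS, poly(rC)-oligo(dG) template-primer, 0.01 mM dGTP with [α-³⁵S]-dGTP tracer; 30 min at 37 °C; radiolabel incorporation read.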

[3] = molecular target: Human immunodeficiency virus type 1 reverse transcriptase (Human immunodeficiency virus 1) (UniProt Q72547); assay: Compound is evaluated for the percentage of inhibition of HIV-1 WT Reverse transcriptase at 10 uM drug concentration
Method in brief: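 Purified heterodimer HIV-1 WT RT (0.015 mg/mL), RNA-dependent DNA polymerase assay; poly(rC)-oligo(dG) template-primer (0.1 units), 0.01 mM dGTP plus [α-³⁵S]-dGTP, in 25 mM Tris pH 8.0, 75 mM KCl, 8 mM MgCl₂, 2 mM DTT, 0.1 mg/mL BSA, CHAPS; 30 min, 37 °C. Nucleotide incorporation relative to no-inhibitor control gives % inhibition.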

[4] = molecular target: Human immunodeficiency virus type 1 reverse transcriptase (Human immunodeficiency virus 1) (UniProt Q72547); assay: Compound is evaluated for the percent inhibition of HIV-1 WT Reverse transcriptase at 10 uM drug concentration; method in brief: as §1

| inhibition [1] [%] | EC50 (CEM-SS) [µM] | Compound | other results |
| --- | --- | --- | --- |
| 43 | – | Cc1cccc2c1nc(-c1c(F)cccc1F)n2Cc1cccnc1 | – |
| 36 | – | Cc1cccc2c1nc(-c1c(F)cccc1F)n2Cc1c(F)c(F)c(F)c(F)c1F | – |
| 92 | 0.44 | Cc1cccc2c1nc(-c1c(F)cccc1F)n2Cc1c(F)cccc1F | IC50 [2]: 0.2 µM |
| 40 | – | Cc1cccc2c1ncn2Cc1c(F)cccc1F | – |
| 2 | – | Cc1cccc2c1nc(-c1cccc3ccccc13)n2Cc1c(F)cccc1F | – |
| 8 | – | Cc1cccc2c1nc(-c1ccc3ccccc3c1)n2Cc1c(F)cccc1F | – |
| 26 | – | Cc1cccc2c1nc(-c1ccc(C#N)cc1)n2Cc1c(F)cccc1F | – |
| – | 6.06 | Fc1cccc(F)c1Cn1c(-c2ccccc2)nc2ccccc21 | IC50 [2]: 16 µM; inhibition [4]: 77% |
| 22 | – | Cc1nc2ccccc2n1Cc1c(F)cccc1F | – |
| 52 | – | O=S(=O)(c1ccccc1)n1c(-c2c(F)cccc2F)nc2ccccc21 | – |
| 71 | > 32 | Fc1cccc(F)c1-c1nc2ccccc2n1Cc1ccccc1 | IC50 [2]: 18.6 µM |

More lines, now with the values behind:

| Compound | inhibition [1] [%] | EC50 (CEM-SS) [µM] | other results |
| --- | --- | --- | --- |
| Cc1cccc2c1nc(C(C)C)n2Cc1c(F)cccc1F | 53 | – | – |
| Cc1cccc2c1nc(-c1cccnc1)n2Cc1c(F)cccc1F | 35 | 31.6 | – |
| Cc1cccc2c1nc(-c1c(F)cccc1F)n2Cc1ccccc1 | 87 | 0.75 | IC50 [2]: 1.6 µM |
| Cc1ccccc1-c1nc2ccccc2n1Cc1c(F)cccc1F | 71 | – | – |
| Fc1cccc(F)c1COCc1nc2ccccc2n1Cc1c(F)cccc1F | 7 | – | – |
| Cc1cccc2c1nc(-c1c(F)cccc1F)n2Cc1c(Cl)cccc1Cl | 58 | 3.16 | – |
| Cc1cccc2c1nc(-c1ccncc1)n2Cc1c(F)cccc1F | 70 | 3.5 | – |
| O=C(c1c(F)cccc1F)n1c(-c2c(F)cccc2F)nc2ccccc21 | 8 | – | – |
| Fc1cccc(F)c1C1SCc2nc3ccccc3n21 (centres undefined) [THIAZOLOBENZIMIDAZOLE] | – | 0.52 | IC50 [2]: 0.5 µM; inhibition [3]: 84% |
| Cc1cccc2c1nc(-c1c(F)cccc1F)n2S(=O)(=O)c1ccccc1 | 39 | – | – |
| Cc1cccc2c1nc(C=O)n2Cc1c(F)cccc1F | 59 | – | – |
| Cc1cccc2c1nc(CO)n2Cc1c(F)cccc1F | 12 | – | – |
| Fc1cccc(F)c1Cn1c(-c2c(F)cccc2F)nc2ccccc21 | 93 | 1.7 | IC50 [2]: 0.11 µM |
